Results from ChEMBL document CHEMBL4699389, “Design and synthesis of a bivalent probe targeting the putative mu opioid receptor and chemokine receptor CXCR4 heterodimer” (RSC Med Chem, 2020).
Active and inactive are the calls of the source. The rule behind the calls is not given here.

Legend:
[1] = target: Mu-type opioid receptor (Mus musculus) (UniProt P42866); assay: Agonist activity at mouse MOR expressed in CHO cells assessed as increase in calcium influx incubated for 15 mins by Fluo-4AM dye based fluorescence assay; type: functional, cell-based
Chain of Mu-type opioid receptor (Mus musculus) (P42866 whole entry): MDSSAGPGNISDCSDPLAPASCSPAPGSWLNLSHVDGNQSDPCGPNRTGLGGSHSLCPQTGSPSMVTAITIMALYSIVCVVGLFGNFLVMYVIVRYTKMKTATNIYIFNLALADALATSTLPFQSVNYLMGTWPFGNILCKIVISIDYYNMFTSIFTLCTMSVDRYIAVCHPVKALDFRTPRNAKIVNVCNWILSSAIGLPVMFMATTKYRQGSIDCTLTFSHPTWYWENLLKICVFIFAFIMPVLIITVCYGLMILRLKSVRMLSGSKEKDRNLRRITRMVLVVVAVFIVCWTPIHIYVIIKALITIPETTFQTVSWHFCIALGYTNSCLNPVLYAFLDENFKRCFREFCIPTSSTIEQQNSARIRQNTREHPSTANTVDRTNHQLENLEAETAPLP
Method in brief: (§1)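 Cells transiently transfected with Gqi5 (Lipofectamine 2000), plated at […] per well and grown to confluence. At 48 h post-transfection, loaded with fluo-4 AM plus probenecid in HBSS-HEPES-Ca-Mg buffer for 45 min. Ligands tested alone at 0.3 nM to 3 μM. Ca²⁺ followed as RFU for 90 s on FlexStation3. Triplicate doses, at least 4 repeats.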

[2] = target: T1, C-X-C chemokine receptor type 4 (Homo sapiens, UniProt P61073); assay: Agonist activity at […] (unknown origin) expressed in HOS cells assessed as increase in calcium influx incubated for 15 mins by Fluo-4AM dye based fluorescence assay; type: functional, cell-based; method in brief: as §1
T1 sequence (P61073 whole entry): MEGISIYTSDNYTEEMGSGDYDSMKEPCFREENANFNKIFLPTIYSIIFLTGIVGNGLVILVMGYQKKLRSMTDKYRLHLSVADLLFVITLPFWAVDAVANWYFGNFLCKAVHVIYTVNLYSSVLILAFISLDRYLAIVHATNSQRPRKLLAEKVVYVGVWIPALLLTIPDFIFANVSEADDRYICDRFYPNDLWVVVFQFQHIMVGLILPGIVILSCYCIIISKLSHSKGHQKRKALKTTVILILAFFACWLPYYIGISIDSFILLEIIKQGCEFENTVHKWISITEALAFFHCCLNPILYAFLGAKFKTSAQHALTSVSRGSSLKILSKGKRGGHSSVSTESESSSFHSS

[3] = target: T1, C-X-C chemokine receptor type 4; assay: Antagonist activity at CXCR4 (unknown origin) expressed in HOS cells assessed as decrease in SDF1-induced calcium influx incubated for 15 mins followed by SDF1 stimulation and measured after 90 sec by Fluo-4AM dye based fluorescence assay; type: functional, cell-based
Method in brief: (§2)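 Gqi5-transfected cells, 48 h post-transfection, loaded with fluo-4 AM/probenecid for 45 min. Pre-incubated 15 min with compound at varying concentrations, then agonist added: SDF-1 for CXCR4-HOS, DAMGO for MOR-CHO. RFU read for 90 s on FlexStation3. IC50 from peak values by non-linear regression. Triplicate doses, at least 4 repeats.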

Mu-type opioid receptor [4] = target: T2, Mu-type opioid receptor (Mus musculus, UniProt P42866); assay: Antagonist activity at mouse MOR expressed in CHO cells assessed as decrease in DAMGO-induced calcium influx incubated for 15 mins followed by DAMGO stimulation and measured after 90 sec by Fluo-4AM dye based fluorescence assay; type: functional, cell-based; method in brief: as §2
T2 sequence (P42866 whole entry): as the sequence (P42866 whole entry) above

[5] = target: T1, C-X-C chemokine receptor type 4; assay: Binding affinity to CXCR4 (unknown origin) expressed in CHO cells incubated for 40 mins by immunofluorescence assay; type: cell-based
Method in brief: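 Trypsinized CHO-CXCR4 cells (5×10⁵ per well) in FACS buffer (0.5% BSA, 0.05% azide in PBS). Incubated 40 min on ice with mouse anti-human CD184 (1:2000) plus graded compound concentrations, then with anti-mouse IgG-FITC (1:1000) for 30 min on ice. IC50 from at least three independent experiments.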

Mu-type opioid receptor [6] = target: T2, Mu-type opioid receptor; assay: Displacement of [3H]-NLX from mouse MOR expressed in CHO cells incubated for 1.5 hrs by radioligand binding assay; type: cell-based

Row | Structure (SMILES) | Activity [1] | Activity [2] | IC50 [3] | IC50 (Mu-type opioid receptor [4]) | IC50 [5] | Ki (Mu-type opioid receptor [6])
1 | CC1(C)CN2C(CS/C(=N\[C@H]3CC[C@H](CNC(=O)COCC(=O)NCCCCCCNC(=O)COCC(=O)N[C@@H]4CC[C@@]5(O)[C@H]6Cc7ccc(O)c8c7[C@@]5(CCN6CC5CC5)[C@H]4O8)CC3)NC3CCCCC3)=CSC2=N1 | inactive | inactive | 3300 nM | 61.9 nM | 17200 nM | 25.4 nM
2 | CNC(=O)COCC(=O)NCCCCCCNC(=O)COCC(=O)NC[C@H]1CC[C@H](/N=C(/NC2CCCCC2)SCC2=CSC3=NC(C)(C)CN23)CC1 | – | inactive | 78300 nM | – | 74000 nM | –
3 | CNC(=O)COCC(=O)NCCCCCCNC(=O)COCC(=O)N[C@@H]1CC[C@@]2(O)[C@H]3Cc4ccc(O)c5c4[C@@]2(CCN3CC2CC2)[C@H]1O5 | inactive | inactive | – | 133 nM | – | 2 nM
